# Experimental data of several laboratories.
# Each line is one published result; the experiments were not run side by side.
# DRD5: D(1B) dopamine receptor (DRD5, Homo sapiens, UniProt P21918)
# SLC10A2: Ileal sodium/bile acid cotransporter (SLC10A2, Homo sapiens, UniProt Q12908)
# SETD7: Histone-lysine N-methyltransferase SETD7 (SETD7, Homo sapiens, UniProt Q8WTS6)
# CNR2: Cannabinoid receptor 2 (CNR2, Homo sapiens, UniProt P34972)
# HSD11B1: 11-beta-hydroxysteroid dehydrogenase 1 (HSD11B1, Homo sapiens, UniProt P28845)
Compound,target,test,setting,inhibition [%]
O=C(O)c1ncccc1O,"72 kDa type IV collagenase (MMP2, Homo sapiens, UniProt P08253)","enzyme activity, inhibitor, fluorescence",1 mM,~50
CCN(CC)c1ccc(C2Nc3ccc(C(=O)c4ccccc4)cc3NC3=C2C(=O)CC(C)(C)C3)cc1 (centres unmarked),DRD5,"ligand displacement, radioligand",10 µM,37
NS(=O)(=O)c1cc2c(cc1C(F)(F)F)NC(Cc1ccccc1)NS2(=O)=O (centres unmarked),SLC10A2,"transporter uptake, inhibitor, radiometric",1 mM,64.5
CN(C)c1ccc2nc3ccc(=[N+](C)C)cc-3sc2c1,SETD7,cell-free assay,10 µM,35
CC(C)(C#N)c1cc(Cn2cncn2)cc(C(C)(C)C#N)c1,SLC10A2,"transporter uptake, inhibitor, radiometric",1 mM,36.8
Oc1cccc(Nc2nc(-c3ccc(F)cc3F)cs2)c1,CNR2,cell-free assay,10 µM,35.3
COc1ccc2c(c1)c(CC(=O)O)c(C)n2C(=O)c1ccc(Cl)cc1,SLC10A2,"transporter uptake, inhibitor, radiometric",1 mM,93.2
O=C1C=CC(=O)c2c(O)cccc21,SETD7,cell-free assay,10 µM,13
CN1CCCCC1CCN1c2ccccc2Sc2ccc([S+](C)[O-])cc21 (centres unmarked),SLC10A2,"transporter uptake, inhibitor, radiometric",1 mM,73.6
COc1cc(NC(C)CCCN)c2ncccc2c1 (centres unmarked),SETD7,cell-free assay,10 µM,-19
CN(C)CCCN1c2ccccc2Sc2ccc(Cl)cc21,HSD11B1,"enzyme activity, inhibitor","20 µM, lysate",< 40
O=C(O)CCCCCCCCCCCC[C@@H]1C=CCC1,SETD7,cell-free assay,10 µM,-48
NS(=O)(=O)c1cc2c(cc1Cl)NC(C(Cl)Cl)NS2(=O)=O (centres unmarked),SLC10A2,"transporter uptake, inhibitor, radiometric",1 mM,44.7
CC(C)c1c(C(=O)Nc2ccccc2)c(-c2ccccc2)c(-c2ccc(F)cc2)n1CC[C@@H](O)C[C@@H](O)CC(=O)O,HSD11B1,"enzyme activity, inhibitor","20 µM, lysate",< 40
COc1cc(NC(C)=O)c(Cl)cc1C(=O)Nc1nccs1,CNR2,cell-free assay,10 µM,25
Cc1cn([C@H]2C[C@H](N=[N+]=[N-])[C@@H](CO)O2)c(=O)[nH]c1=O,SLC10A2,"transporter uptake, inhibitor, radiometric",1 mM,< 10
CNC(=O)c1cc(Oc2ccc(NC(=O)Nc3ccc(Cl)c(C(F)(F)F)c3)cc2)ccn1,"G protein-coupled receptor kinase 5 (GRK5, Homo sapiens, UniProt P34947)","enzyme activity, inhibitor",10 µM,0
Ic1cccc2cnccc12,"Protein mono-ADP-ribosyltransferase PARP6 (PARP6, Homo sapiens, UniProt Q2NL67)","enzyme activity, inhibitor",10 µM,11
CCCN(CCC)S(=O)(=O)c1ccc(C(=O)O)cc1,SLC10A2,"transporter uptake, inhibitor, radiometric",1 mM,47.4
CCN(c1cc(C#CCN2CCOCC2)cc(C(=O)NCc2c(C)cc(C)[nH]c2=O)c1C)[C@H]1CC[C@H](N(C)CCOC)CC1,"Histone-lysine N-methyltransferase SUV39H1 (SUV39H1, Homo sapiens, UniProt O43463)","enzyme activity, inhibitor",1 µM,11
CN(C)c1ccc(C(=C2C=CC(=[N+](C)C)C=C2)c2ccc(N(C)C)cc2)cc1,SETD7,cell-free assay,10 µM,59
CN1CCN(CCCOc2ccc(=O)n(-c3ccc(Cl)c(Cl)c3)n2)CC1,CNR2,ligand displacement,1 µM,27.4
CCCNc1nc2ccccc2n1Cc1ccc(Cl)cc1,DRD5,ligand displacement,10 µM,69.6
O=C(O[C@@H]1Cc2c(O)cc(O)cc2O[C@@H]1c1cc(O)c(=O)c2c(O)c(O)cc([C@H]3Oc4cc(O)cc(O)c4C[C@H]3OC(=O)c3cc(O)c(O)c(O)c3)c2c1)c1cc(O)c(O)c(O)c1,SETD7,cell-free assay,10 µM,38
CC(=O)N[C@H]1CSSC[C@@H](C(=O)N[C@@H](Cc2c[nH]c3ccccc23)C(N)=O)NC(=O)[C@H](Cc2ccccc2)NC(=O)[C@H](CCCNC(=N)N)NC1=O,"Melanocortin receptor 5 (MC5R, Homo sapiens, UniProt P33032)","ligand displacement, radioligand","10 µM, 40 min",0
O=C(c1ccc(Cl)cc1)N(Cc1ccccc1)C1CCCCC1,CNR2,cell-free assay,10 µM,41.6
CN1CC(Oc2cnc(C#N)cc2-c2ccn3nc(NC(=O)C4CC4)cc3c2)C1,"Phosphatidylinositol 5-phosphate 4-kinase type-2 alpha (PIP4K2A, Homo sapiens, UniProt P48426)","enzyme activity, inhibitor",1 µM,3
CCC(C)(C)C(=O)O[C@H]1C[C@@H](C)C=C2C=C[C@H](C)[C@H](CC[C@@H]3C[C@@H](O)CC(=O)O3)[C@H]21,HSD11B1,"enzyme activity, inhibitor","20 µM, lysate",< 40
CN1CCC(=C2c3ccccc3Sc3ccccc32)CC1,SETD7,cell-free assay,10 µM,41
O=C(c1ccccc1)c1ccc2n1CCC2C(=O)O (centres unmarked),SLC10A2,"transporter uptake, inhibitor, radiometric",1 mM,< 10
O=C1C=C2CC3(O)COc4c(ccc(O)c4O)C3=C2C=C1O (centres unmarked),SETD7,cell-free assay,10 µM,28
O=C(NC[C@H]1CN(c2ccc(N3CCOCC3=O)cc2)C(=O)O1)c1ccc(Cl)s1,"Coagulation factor X (F10, Homo sapiens, UniProt P00742)","enzyme activity, inhibitor, absorbance",0.1 µM,88.6
